Data as given in ChEMBL document CHEMBL4257590, “Semisynthesis of Platensimycin Derivatives with Antibiotic Activities in Mice via Suzuki-Miyaura Cross-Coupling Reactions” (J Med Chem, 2018).
≈ marks a conversion by molar mass, not a printed value. Calls of active or inactive are those of the source. The calls are words filed in the database; no cut-off is given here.

Legend:
Staphylococcus aureus [1] = test: Antibacterial activity against methicillin-sensitive Staphylococcus aureus isolate 1 after 16 hrs by agar dilution method; format: functional; settings: isolate 1, 16 h
Summary of the method: (§1)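 Agar dilution in LB agar with compound (from methanol solutions) at final 0.5–64 μg/ml per plate. Strains grown 16 h at 37 °C, 250 rpm in LB broth, adjusted to OD600 0.25±0.05, diluted 10^4-fold; 2 μl spotted per plate, incubated 16 h at 37 °C. MIC = lowest concentration with no visible colonies; at least two independent experiments. Linezolid and PTM as controls.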

Staphylococcus aureus [2] = test: Antibacterial activity against methicillin-resistant Staphylococcus aureus isolate 4 after 16 hrs by agar dilution method; format: functional; settings: isolate 4, 16 h; summary of the method: as §1
Staphylococcus aureus [3] = test: Antibacterial activity against methicillin-resistant Staphylococcus aureus isolate 6 after 16 hrs by agar dilution method; format: functional; settings: isolate 6, 16 h; summary of the method: as §1
Mus musculus [4] = test: Toxicity in C57BL/6J mouse infected with methicillin-resistant Staphylococcus aureus assessed as effect on mouse body weight at 10 mg/kg, ip administered 1 and 5 hrs postinfection and measured for 7 days; format: organism-based; settings: in vivo, 168 h
Summary of the method: (§2)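 Lethal peritonitis: female C57BL/6J mice, 6–8 weeks, 18–21 g, infected ip with 2 × 10^7 CFU MRSA in 0.5 ml saline with 5% (w/v) mucin. Treated ip 0.2 mL/mouse at 1 and 5 h post-infection (n = 5/group): 50 mg/kg at 5 mg/mL in 12.5% DMSO vehicle, or 10 mg/kg at 1 mg/mL in 2.5% DMSO/30% propanediol/30% PEG400/37.5% saline; vancomycin in saline, saline control. Checked twice daily for survival and body weight over 7 days.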

Staphylococcus aureus [5] = test: Antibacterial activity against methicillin-sensitive Staphylococcus aureus isolate 2 after 16 hrs by agar dilution method; format: functional; settings: isolate 2, 16 h; summary of the method: as §1
Staphylococcus aureus [6] = test: Antibacterial activity against methicillin-resistant Staphylococcus aureus infected in C57BL/6J mouse assessed as reduction in bacterial load in kidney at 50 mg/kg, ip administered 1 and 5 hrs postinfection and measured at 12 hrs post bacterial infection; format: functional, organism-based
Summary of the method: (§3)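 Female C57BL/6J mice, 6–8 weeks, 18–21 g, infected ip with 2 × 10^7 CFU MRSA in 0.2 ml saline with 5% hog gastric mucin. Dosed ip 50 mg/kg at 1 and 5 h post-infection; test agents at 5 mg/mL in 12.5% DMSO/30% propanediol/30% PEG400/27.5% saline, vancomycin in saline, saline control. At 12 h blood and homogenized kidneys plated on LB agar overnight at 37 °C for CFU; n = 5, mean ± SEM, unpaired two-tailed t-test.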

Mus musculus [7] = test: Toxicity in C57BL/6J mouse infected with methicillin-resistant Staphylococcus aureus assessed as mouse death at 50 mg/kg, […] measured within 48 hrs; format: organism-based; settings: in vivo, ip
Staphylococcus aureus [8] = test: Antibacterial activity against Staphylococcus aureus ATCC 29213 after 16 hrs by agar dilution method; format: functional; settings: ATCC 29213, 16 h; summary of the method: as §1
Staphylococcus aureus [9] = test: Antibacterial activity against methicillin-resistant Staphylococcus aureus isolate 3 after 16 hrs by agar dilution method; format: functional; settings: isolate 3, 16 h; summary of the method: as §1
Staphylococcus aureus [10] = test: Antibacterial activity against methicillin-resistant Staphylococcus aureus infected in C57BL/6J mouse assessed as protection against lethal peritonitis by measuring mouse survival at 50 mg/kg, ip administered 1 and 5 hrs postinfection and measured up to 24 hrs post infection; format: functional, organism-based; summary of the method: as §2
Staphylococcus aureus [11] = test: Antibacterial activity against methicillin-resistant Staphylococcus aureus isolate 5 after 16 hrs by agar dilution method; format: functional; settings: isolate 5, 16 h; summary of the method: as §1
Staphylococcus aureus [12] = test: Antibacterial activity against methicillin-resistant Staphylococcus aureus after 18 hrs in presence of 10% human serum by resazurin dye-based assay; format: functional
Summary of the method: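 One clinical MRSA strain grown to exponential phase (OD600 = 0.5), diluted to 10^6 CFU/ml in Mueller-Hinton broth; 100 μl compound dilutions mixed with 100 μl bacteria with or without 10% human serum, 18 h at 37 °C. Resazurin (0.66 mM, 50 μl) then added and read visually.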

Staphylococcus aureus [13] = test: Antibacterial activity against methicillin-resistant Staphylococcus aureus infected in C57BL/6J mouse assessed as reduction in bacterial load in blood at 50 mg/kg, ip administered 1 and 5 hrs postinfection and measured at 12 hrs post bacterial infection; format: functional, organism-based; summary of the method: as §3

C[C@]12C[C@@]34C=C(c5cc6cccc7ccc8cccc5c8c76)C(=O)[C@@](C)(CCC(=O)Nc5c(O)ccc(C(=O)O)c5O)[C@@H]3[C@H](C[C@H]1C4)O2
MIC (Staphylococcus aureus [1]): 2 µg/mL (≈ 3.12 µM)
MIC (Staphylococcus aureus [2]): 2 µg/mL (≈ 3.12 µM)
MIC (Staphylococcus aureus [3]): 2 µg/mL (≈ 3.12 µM)
Activity (Mus musculus [4]): Non-Toxic
MIC (Staphylococcus aureus [5]): 2 µg/mL (≈ 3.12 µM)
Activity (Staphylococcus aureus [6]): Active
Activity (Mus musculus [7]): Toxic
MIC (Staphylococcus aureus [8]): 2 µg/mL (≈ 3.12 µM)
MIC (Staphylococcus aureus [9]): 4 µg/mL (≈ 6.23 µM)
Activity (Staphylococcus aureus [10]): inactive
MIC (Staphylococcus aureus [11]): 4 µg/mL (≈ 6.23 µM)
MIC (Staphylococcus aureus [12]): 4 µg/mL
Activity (Staphylococcus aureus [13]): Active
